Results as given in ChEMBL document CHEMBL2021913, “Synthesis and biological evaluation of some novel thiazole substituted benzotriazole derivatives” (2012).
In brackets after ≈: the same amount, converted by molar mass. Activity calls are given as the source filed them. The rule behind the calls is not given here.

Assays:
Type in all cases: functional
[1] = test system: Bacillus subtilis; experiment: Antimicrobial activity against Bacillus subtilis 2250 at 35 degC after 18 to 24 hrs by NCCLS method based antimicrobial assay; conditions: for MBC: read-out: MBC99.9
[2] = test system: Pseudomonas aeruginosa; experiment: Antimicrobial activity against Pseudomonas aeruginosa 2036 at 35 degC after 18 to 24 hrs by NCCLS method based antimicrobial assay; conditions: for MBC: read-out: MBC99.9
[3] = test system: Aspergillus niger; experiment: Antimicrobial activity against Aspergillus niger 545 at 35 degC after 48 hrs by CLSI method based antimicrobial assay; conditions: for MFC: read-out: MFC99.9
Outline: (§1)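 Broth microdilution following CLSI guidelines over 256 to 1 µg/mL. MIC90 is the lowest concentration completely inhibiting growth. For MFC, 0.1 mL from each tube spread on agar and CFU counted after 48 h at 35 °C; MFC is lowest concentration killing 99.9% of inoculum. MFC/MIC ratio calculated: […], ≤4 as fungicidal.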

[4] = test system: Candida albicans; experiment: Antimicrobial activity against Candida albicans 3471 at 35 degC after 48 hrs by CLSI method based antimicrobial assay; conditions: for MFC: read-out: MFC99.9; outline: as §1
[5] = test system: Aspergillus niger; experiment: Ratio of MFC99.9 to MIC90 for Aspergillus niger 545 at 35 degC after 48 hrs by CLSI method based antimicrobial assay; outline: as §1
[6] = test system: Candida albicans; experiment: Ratio of MFC99.9 to MIC90 for Candida albicans 3471 at 35 degC after 48 hrs by CLSI method based antimicrobial assay; outline: as §1
[7] = test system: Staphylococcus aureus; experiment: Antimicrobial activity against Staphylococcus aureus 2079 at 128 ug/disc at 35 degC after 24 hrs by agar-well diffusion assay; conditions: for zone of inhibition at 128 µg/disc: Staphylococcus aureus, 2079, 24 h, read-out: DIZ
Outline: (§2)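 Agar-well diffusion: 24 h bacterial cultures adjusted to 0.5 McFarland (1.5 × 10⁸ CFU/mL) and mixed into molten Mueller-Hinton agar before pouring. 6 mm wells punched and each filled with 50 µL of compound stock or control. Plates incubated 35 °C for 24 h. Zone of growth inhibition diameter measured with vernier caliper.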

[8] = test system: Bacillus subtilis; experiment: Antimicrobial activity against Bacillus subtilis 2250 at 128 ug/disc at 35 degC after 24 hrs by agar-well diffusion assay; conditions: for zone of inhibition at 128 µg/disc: Bacillus subtilis, 2250, 24 h, read-out: DIZ; outline: as §2
[9] = test system: Pseudomonas aeruginosa; experiment: Antimicrobial activity against Pseudomonas aeruginosa 2036 at 128 ug/disc at 35 degC after 24 hrs by agar-well diffusion assay; conditions: for zone of inhibition at 128 µg/disc: Pseudomonas aeruginosa, 2036, 24 h, read-out: DIZ; outline: as §2
[10] = test system: Aspergillus niger; experiment: Antimicrobial activity against Aspergillus niger 545 at 128 ug/disc at 37 degC after 24 to 72 hrs by agar-well diffusion assay; conditions: for zone of inhibition at 128 µg/disc: read-out: DIZ; for diameter of the inhibition zone (DIZ): in the assay text read “disc diffusion assay” for “agar-well diffusion assay”
Outline: (§3)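 Potato dextrose agar base plates overlaid with seeded agar cooled to 40 °C and inoculated with spores from 10-day cultures, final 1 × 10⁶ spores/mL. Compounds dissolved in DMSO at 128 µg/mL and applied on 6 mm filter-paper discs placed on chilled seeded medium. Nystatin positive control, DMSO negative control. Incubation 24–72 h at 37 °C. Inhibition zone diameter read by vernier caliper.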

[11] = test system: Candida albicans; experiment: Antimicrobial activity against Candida albicans 3471 at 128 ug/disc at 37 degC after 24 to 72 hrs by agar-well diffusion assay; conditions: for zone of inhibition at 128 µg/disc: read-out: DIZ; outline: as §3
[12] = test system: Staphylococcus aureus; experiment: Antimicrobial activity against Staphylococcus aureus 2079 at 35 degC after 18 to 24 hrs by NCCLS method based antimicrobial assay; conditions: for MBC: read-out: MBC99.9
[13] = test system: Escherichia coli; experiment: Antimicrobial activity against Escherichia coli 2109 at 35 degC after 18 to 24 hrs by NCCLS method based antimicrobial assay; conditions: for MBC: read-out: MBC99.9
[14] = test system: Escherichia coli; experiment: Antimicrobial activity against Escherichia coli 2109 at 128 ug/disc at 35 degC after 24 hrs by agar-well diffusion assay; conditions: for zone of inhibition at 128 µg/disc: Escherichia coli, 2109, 24 h, read-out: DIZ; outline: as §2

## Clc1ccc(/C(Cn2nnc3ccccc32)=N\Nc2nc(-c3ccc(Cl)cc3)cs2)cc1
[1]
  MIC: 32 µg/mL (≈ 66.8 µM)
  MBC: 64 µg/mL (≈ 134 µM)
[2]
  MIC: 128 µg/mL (≈ 267 µM)
  MBC: 128 µg/mL (≈ 267 µM)
[3]; Aspergillus niger, 545, 48 h
  MIC: 32 µg/mL (≈ 66.8 µM)
  MFC: 32 µg/mL (≈ 66.8 µM)
[4]; Candida albicans, 3471, 48 h
  MIC: 16 µg/mL (≈ 33.4 µM)
  MFC: 32 µg/mL (≈ 66.8 µM)
[5]
  Ratio: 1
[6]
  Ratio: 2
[7]
  zone of inhibition at 128 µg/disc: 27.9 mm
[8]
  zone of inhibition at 128 µg/disc: 25.1 mm
[9]
  zone of inhibition at 128 µg/disc: 11.3 mm
[10]
  zone of inhibition at 128 µg/disc: 18.2 mm
[11]
  zone of inhibition at 128 µg/disc: 21 mm
[12]
  MIC: 64 µg/mL (≈ 134 µM)
  MBC: 32 µg/mL (≈ 66.8 µM)
[13]
  MBC99.9: inactive
  MIC: inactive

## FC(F)(F)c1cc(/C(Cn2nnc3ccccc32)=N\Nc2nc(-c3ccc(Cl)cc3)cs2)cc(C(F)(F)F)c1
[1]
  MBC99.9: inactive
  MIC: inactive
[2]
  MBC99.9: inactive
  MIC: inactive
[3]; Aspergillus niger, 545, 48 h
  MIC: 16 µg/mL (≈ 27.5 µM)
  MFC: 64 µg/mL (≈ 110 µM)
[4]
  MFC99.9: inactive
  MIC: inactive
[5]
  Ratio: 4
[7]
  diameter of the inhibition zone (DIZ): inactive
[14]
  zone of inhibition at 128 µg/disc: 18.7 mm
[8]
  diameter of the inhibition zone (DIZ): inactive
[9]
  diameter of the inhibition zone (DIZ): inactive
[10]
  zone of inhibition at 128 µg/disc: 19.7 mm
[11]
  diameter of the inhibition zone (DIZ): inactive
[12]
  MBC99.9: inactive
  MIC: inactive
[13]
  MIC: 128 µg/mL (≈ 220 µM)
  MBC: 256 µg/mL (≈ 441 µM)

## NYSTATIN
[3]
  MFC99.9: 32 µg/mL
  MIC: 16 µg/mL
[4]
  MFC99.9: 32 µg/mL
  MIC: 16 µg/mL
[5]
  Ratio: 2
[6]
  Ratio: 2

## O=[N+]([O-])c1ccc(-c2csc(N/N=C(/Cn3nnc4ccccc43)c3ccc(Cl)cc3)n2)cc1
[1]
  MBC99.9: inactive
  MIC: inactive
[2]
  MIC: 64 µg/mL (≈ 131 µM)
  MBC: 128 µg/mL (≈ 261 µM)
[3]; Aspergillus niger, 545, 48 h
  MIC: 128 µg/mL (≈ 261 µM)
  MFC: 256 µg/mL (≈ 523 µM)
[4]
  MFC99.9: inactive
  MIC: inactive
[5]
  Ratio: 2
[7]
  diameter of the inhibition zone (DIZ): inactive
[14]
  diameter of the inhibition zone (DIZ): inactive
[8]
  diameter of the inhibition zone (DIZ): inactive
[9]
  zone of inhibition at 128 µg/disc: 16.4 mm
[10]
  zone of inhibition at 128 µg/disc: 13.6 mm
[11]
  diameter of the inhibition zone (DIZ): inactive
[12]
  MBC99.9: inactive
  MIC: inactive
[13]
  MBC99.9: inactive
  MIC: inactive

## Fc1ccc(/C(Cn2nnc3ccccc32)=N\Nc2nc(-c3ccc(Br)cc3)cs2)cc1
[1]
  MIC: 64 µg/mL (≈ 126 µM)
  MBC: 128 µg/mL (≈ 252 µM)
[2]
  MBC99.9: inactive
  MIC: inactive
[3]
  MFC99.9: inactive
  MIC: inactive
[4]; Candida albicans, 3471, 48 h
  MIC: 128 µg/mL (≈ 252 µM)
  MFC: 256 µg/mL (≈ 505 µM)
[6]
  Ratio: 2
[7]
  zone of inhibition at 128 µg/disc: 20.9 mm
[14]
  diameter of the inhibition zone (DIZ): inactive
[8]
  zone of inhibition at 128 µg/disc: 22.8 mm
[9]
  diameter of the inhibition zone (DIZ): inactive
[10]
  diameter of the inhibition zone (DIZ): inactive
[11]
  zone of inhibition at 128 µg/disc: 14.7 mm
[12]
  MIC: 64 µg/mL (≈ 126 µM)
  MBC: 128 µg/mL (≈ 252 µM)
[13]
  MBC99.9: inactive
  MIC: inactive

## FC(F)(F)c1cc(/C(Cn2nnc3ccccc32)=N\Nc2nc(-c3cc(C(F)(F)F)cc(C(F)(F)F)c3)cs2)cc(C(F)(F)F)c1
[1]
  MBC99.9: inactive
  MIC: inactive
[2]
  MBC99.9: inactive
  MIC: inactive
[3]
  MFC99.9: inactive
  MIC: inactive
[4]; Candida albicans, 3471, 48 h
  MIC: 128 µg/mL (≈ 188 µM)
  MFC: 256 µg/mL (≈ 375 µM)
[6]
  Ratio: 2
[7]
  diameter of the inhibition zone (DIZ): inactive
[14]
  zone of inhibition at 128 µg/disc: 16.4 mm
[8]
  diameter of the inhibition zone (DIZ): inactive
[9]
  diameter of the inhibition zone (DIZ): inactive
[10]
  diameter of the inhibition zone (DIZ): inactive
[11]
  zone of inhibition at 128 µg/disc: 11.7 mm
[12]
  MBC99.9: inactive
  MIC: inactive
[13]
  MIC: 128 µg/mL (≈ 188 µM)
  MBC: 256 µg/mL (≈ 375 µM)

## Clc1ccc(-c2csc(N/N=C(/Cn3nnc4ccccc43)c3ccc(Br)cc3)n2)cc1
[1]
  MBC99.9: inactive
  MIC: inactive
[2]
  MIC: 16 µg/mL (≈ 30.5 µM)
  MBC: 32 µg/mL (≈ 61.1 µM)
[3]; Aspergillus niger, 545, 48 h
  MIC: 64 µg/mL (≈ 122 µM)
  MFC: 128 µg/mL (≈ 244 µM)
[4]
  MFC99.9: inactive
  MIC: inactive
[5]
  Ratio: 2
[7]
  diameter of the inhibition zone (DIZ): inactive
[14]
  zone of inhibition at 128 µg/disc: 21.8 mm
[8]
  diameter of the inhibition zone (DIZ): inactive
[9]
  zone of inhibition at 128 µg/disc: 21.2 mm
[10]
  zone of inhibition at 128 µg/disc: 15.2 mm
[11]
  diameter of the inhibition zone (DIZ): inactive
[12]
  MBC99.9: inactive
  MIC: inactive
[13]
  MIC: 64 µg/mL (≈ 122 µM)
  MBC: 128 µg/mL (≈ 244 µM)

## FC(F)(F)c1cc(-c2csc(N/N=C(/Cn3nnc4ccccc43)c3ccc(Cl)cc3)n2)cc(C(F)(F)F)c1
[1]
  MBC99.9: inactive
  MIC: inactive
[2]
  MBC99.9: inactive
  MIC: inactive
[3]
  MFC99.9: inactive
[4]; Candida albicans, 3471, 48 h
  MIC: 64 µg/mL (≈ 110 µM)
  MFC: 128 µg/mL (≈ 220 µM)
[6]
  Ratio: 2
[7]
  diameter of the inhibition zone (DIZ): inactive
[14]
  zone of inhibition at 128 µg/disc: 21.1 mm
[8]
  diameter of the inhibition zone (DIZ): inactive
[9]
  diameter of the inhibition zone (DIZ): inactive
[10]
  diameter of the inhibition zone (DIZ): inactive
[11]
  zone of inhibition at 128 µg/disc: 13.7 mm
[12]
  MBC99.9: inactive
  MIC: inactive
[13]
  MIC: 32 µg/mL (≈ 55.1 µM)
  MBC: 64 µg/mL (≈ 110 µM)

## Brc1ccc(/C(Cn2nnc3ccccc32)=N\Nc2nc(-c3ccc(Br)cc3)cs2)cc1
[1]
  MIC: 128 µg/mL (≈ 225 µM)
  MBC: 256 µg/mL (≈ 450 µM)
[2]
  MBC99.9: inactive
  MIC: inactive
[3]
  MFC99.9: inactive
  MIC: inactive
[4]; Candida albicans, 3471, 48 h
  MIC: 32 µg/mL (≈ 56.3 µM)
  MFC: 64 µg/mL (≈ 113 µM)
[6]
  Ratio: 2
[7]
  zone of inhibition at 128 µg/disc: 23.4 mm
[14]
  diameter of the inhibition zone (DIZ): inactive
[8]
  zone of inhibition at 128 µg/disc: 17.2 mm
[9]
  diameter of the inhibition zone (DIZ): inactive
[10]
  diameter of the inhibition zone (DIZ): inactive
[11]
  zone of inhibition at 128 µg/disc: 18.1 mm
[12]
  MIC: 32 µg/mL (≈ 56.3 µM)
  MBC: 64 µg/mL (≈ 113 µM)
[13]
  MBC99.9: inactive
  MIC: inactive
